Source: ChEMBL document CHEMBL4609986 (Bioorg Med Chem, 2020)

Key:
[1] = species: Homo sapiens; assay: Selectivity index, ratio of CC50 for human HEK293T cells transfected with DYRK1A co-tranfected with Renilla plasmid, pGL3-NFAT and NFATc1 assessed as reduction in luciferase activity by measuring cell number to EC50 for human DYRK1A transfected in HEK293T cells co-transfected with Renilla plasmid, pGL3-NFAT and NFATc1 assessed as derepression of NFAT-dependent luciferase activity measured after 48 hrs by luciferase assay; assay type: cell-based
How it was run: (§1)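 HEK293T cells transfected with PEI using DYRK1A, Renilla plasmid, IL-2-based pGL3-NFAT firefly reporter and NFATc1. Next day the same transfected population was split into 96-well plates; 6 h later cells were treated for 48 h (11-point dose curve, n = 4), then lysed. EC50 from firefly/Renilla ratio, 4-parameter agonist fit. CC50 from loss of constitutive Renilla signal, 4-parameter inhibitor fit.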

[2] = (§2) Cytotoxicity against human HEK293T cells transfected with DYRK1A co-tranfected with Renilla plasmid, pGL3-NFAT and NFATc1 assessed as reduction in luciferase activity by measuring cell number; assay type: cell-based, HEK-293T; how it was run: as §1
[3] = target: T1, Dual specificity tyrosine-phosphorylation-regulated kinase 1A (Homo sapiens, UniProt Q13627); assay: Inhibition of human DYRK1A transfected in HEK293T cells co-transfected with Renilla plasmid, pGL3-NFAT and NFATc1 assessed as derepression of NFAT-dependent luciferase activity measured after 48 hrs by luciferase assay; assay type: cell-based, HEK-293T; how it was run: as §1
[4] = Cytotoxicity against mouse R7T1 cells assessed as reduction in cell viability measured after 48 hrs by Hoechst 33342 staining based analysis
How it was run: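 Mouse R7T1 β-cells cultured in high-glucose DMEM with 10% FBS, doxycycline and pyruvate, plated at 25,000 cells/well. Treated in quadruplicate 6 h later (0.169–10,000 nM) for 48 h. Cells fixed in paraformaldehyde and stained with 4 μM Hoechst 33342; nuclei counted by high-content imaging.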

[5] = target: T1, Dual specificity tyrosine-phosphorylation-regulated kinase 1A; assay: Inhibition of DYRK1A in human pancreatic islets assessed as induction of pancreatic beta-cells replication measured after 48 hrs by Hoechst 33342 staining based analysis
How it was run: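 Human islets (85-95% purity) rested 12 h in low-glucose DMEM with 10% FBS and 20 nM exendin-4. Dispersed to single cells and plated on 804G-conditioned-matrix 384-well plates for 48 h. Treated 48 h, then fixed with 4% PFA. Stained with anti-insulin, anti-Ki-67 and 4 μM Hoechst 33342; Ki67+Insulin+/Insulin+ scored by high-content imaging against per-plate cutoffs.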

[6] = Selectivity index, ratio of CC50 for mouse R7T1 cells assessed as reduction in cell viability measured after 48 hrs by Hoechst 33342 staining based analysis to MEC for inhibition of DYRK1A in human pancreatic islets assessed as induction of pancreatic beta-cells replication measured after 48 hrs by Hoechst 33342 staining based analysis
[7] = test system: HEK-293T; assay: as §2; assay type: cell-based; settings: hek-293t; how it was run: as §1

SMILES	Ratio CC50/EC50 [1]	CC50 [2]	EC50 [3]	CC50 [4]	MEC [5]	Selectivity Index [6]	CC50 [7]
CCOC(=O)c1cnc2ccc(-c3cc(Cl)c(O)c(Cl)c3)nc2c1N[C@H]1CC[C@H](C(N)=O)CC1	> 8	> 10000 nM	1250 nM				
CCOC(=O)c1cnc2ccc(-c3cc(Cl)c(O)c(Cl)c3)nc2c1N[C@H]1CC[C@H](C(=O)N2CCOCC2)CC1	21	3010 nM	97 nM	2080 nM	250 nM	8.3	
CCCCNC(=O)c1cnc2ccc(-c3cc(Cl)c(O)c(Cl)c3)nc2c1N[C@H]1CC[C@H](CN2CCOCC2)CC1	18	79 nM	4 nM				
CCOC(=O)c1cnc2ccc(-c3cc(Cl)c(O)c(Cl)c3)nc2c1N1CCOCC1	35	3680 nM	105 nM				
CCOC(=O)c1cnc2ccc(-c3cc(Cl)c(O)c(Cl)c3)nc2c1N1CCC(C)CC1	> 82	> 10000 nM	123 nM				
CCOC(=O)c1cnc2ccc(-c3ccc(C(=O)O)cc3)nc2c1N[C@H]1CC[C@H](CN(C)C)CC1	> 10	> 10000 nM	990 nM				
CC(C)CNC(=O)c1cnc2ccc(-c3cc(Cl)c(O)c(Cl)c3)nc2c1N[C@H]1CC[C@H](CN(C)C)CC1	3	16 nM	6 nM				
CCOC(=O)c1cnc2ccc(-c3cc(Cl)c(O)c(Cl)c3)nc2c1N[C@H]1CC[C@H](C)CC1		> 10000 nM	> 10000 nM				
CN(C)C[C@H]1CC[C@H](Nc2c(C(=O)N3CCOCC3)cnc3ccc(-c4cc(Cl)c(O)c(Cl)c4)nc23)CC1	> 16		641 nM				> 10000 nM
CCCNC(=O)c1cnc2ccc(-c3cc(Cl)c(O)c(Cl)c3)nc2c1N[C@H]1CC[C@H](CN(C)C)CC1	7	38 nM	6 nM				
CCOC(=O)c1cnc2ccc(-c3ccnc(O)c3)nc2c1N[C@H]1CC[C@H](CN(C)C)CC1	6	2360 nM	383 nM				
CCOC(=O)c1cnc2ccc(-c3ccnc(N)c3)nc2c1N[C@H]1CC[C@H](CN(C)C)CC1	19	1130 nM	59 nM	328 nM	22 nM	15	
NC(=O)[C@H]1CC[C@H](Nc2c(CO)cnc3ccc(-c4cc(Cl)c(O)c(Cl)c4)nc23)CC1	> 15	> 10000 nM	678 nM				
NC(=O)C[C@H]1CC[C@H](Nc2c(CO)cnc3ccc(-c4cc(Cl)c(O)c(Cl)c4)nc23)CC1	27	1970 nM	74 nM	1080 nM	500 nM	2.2	
CCNC(=O)c1cnc2ccc(-c3cc(Cl)c(O)c(Cl)c3)nc2c1N[C@H]1CC[C@H](CN(C)C)CC1	7	39 nM	6 nM				
CC(C)CCNC(=O)c1cnc2ccc(-c3cc(Cl)c(O)c(Cl)c3)nc2c1N[C@H]1CC[C@H](CN(C)C)CC1	8	21 nM	3 nM				
CCOC(=O)c1cnc2ccc(-c3ccc(O)nc3)nc2c1N[C@H]1CC[C@H](CN(C)C)CC1	> 7.5	> 10000 nM	1340 nM				
CCOC(=O)c1cnc2ccc(-c3cc(Cl)c(O)c(Cl)c3)nc2c1Nc1ccc(CN(C)C)cc1	146	3790 nM	26 nM	226 nM	31 nM	7.3	

SMILES	Ratio CC50/EC50 [1]	CC50 [2]	EC50 [3]	CC50 [4]	MEC [5]	Selectivity Index [6]	CC50 [7]
CCOC(=O)c1cnc2ccc(-c3ccnc(N)c3)nc2c1N[C@H]1CC[C@H](CN2CCCCC2)CC1	12	1350 nM	114 nM				
CNC(=O)c1cnc2ccc(-c3cc(Cl)c(O)c(Cl)c3)nc2c1N[C@H]1CC[C@H](CN(C)C)CC1	6	36 nM	6 nM				
CCOC(=O)c1cnc2ccc(-c3cc(Cl)c(O)c(Cl)c3)nc2c1N[C@H]1CC[C@H](N)CC1	5	44 nM	9 nM				
CCOC(=O)c1cnc2ccc(-c3ccc(O)cc3)nc2c1N[C@H]1CC[C@H](CN(C)C)CC1	> 33		300 nM				> 10000 nM
CCOC(=O)c1cnc2ccc(-c3ccc(N)cc3)nc2c1N[C@H]1CC[C@H](CN(C)C)CC1	> 5	> 10000 nM	2100 nM				
CCOC(=O)c1cnc2ccc(-c3ccc(C(N)=O)cc3)nc2c1N[C@H]1CC[C@H](CN(C)C)CC1	> 2	> 10000 nM	4660 nM				
CCOC(=O)c1cnc2ccc(-c3cc(Cl)cc(Cl)c3)nc2c1N[C@H]1CC[C@H](CN(C)C)CC1		> 10000 nM	> 10000 nM				
CCOC(=O)c1cnc2ccc(-c3ccnc(N)c3)nc2c1N[C@H]1CC[C@H](CN2CCCC2)CC1	7	756 nM	108 nM				
CCOC(=O)c1cnc2ccc(-c3cc(Cl)c(O)c(Cl)c3)nc2c1N1CCCCC1	17	3460 nM	203 nM				
CN(C)C[C@H]1CC[C@H](Nc2c(C(N)=O)cnc3ccc(-c4cc(Cl)c(O)c(Cl)c4)nc23)CC1	4	69 nM	15 nM				
CCOC(=O)c1cnc2ccc(-c3cc(Cl)c(O)c(Cl)c3)nc2c1N1CCNCC1	> 137	10000 nM	73 nM	> 10000 nM	250 nM	>40	
CN(C)C[C@H]1CC[C@H](Nc2c(C(=O)N(C)C)cnc3ccc(-c4cc(Cl)c(O)c(Cl)c4)nc23)CC1	> 28		354 nM				> 10000 nM
CCOC(=O)c1cnc2ccc(-c3ccnc(C)c3)nc2c1N[C@H]1CC[C@H](CN(C)C)CC1	> 7	> 10000 nM					
CCOC(=O)c1cnc2ccc(-c3cc(C)nc(C)c3)nc2c1N[C@H]1CC[C@H](CN(C)C)CC1		> 10000 nM	> 10000 nM				
CC(=O)c1cnc2ccc(-c3cc(Cl)c(O)c(Cl)c3)nc2c1N[C@H]1CC[C@H](C(N)=O)CC1	153	1660 nM	11 nM	231 nM	125 nM	1.8	
CCOC(=O)c1cnc2ccc(-c3cc(Cl)c(O)c(Cl)c3)nc2c1N[C@H]1CC[C@H](CO)CC1	27	2670 nM	100 nM	785 nM	250 nM	3.1	
CCOC(=O)c1cnc2ccc(-c3cc(Cl)c(O)c(Cl)c3)nc2c1N[C@H]1CC[C@H](CN2CCOCC2)CC1	71	491 nM	7 nM				
CCCCCNC(=O)c1cnc2ccc(-c3cc(Cl)c(O)c(Cl)c3)nc2c1N[C@H]1CC[C@H](CN(C)C)CC1	4	19 nM	5 nM				
